{"source": "ChEMBL document CHEMBL4765336", "about": "“Discovery of coumarin derivatives as potent and selective cyclin-dependent kinase 9 (CDK9) inhibitors with high antitumour activity” (Eur J Med Chem, 2020)", "key": {"A-375": {"tested_on": "A-375", "assay": "Antiproliferative activity against human A-375 cells assessed as inhibition of cell growth incubated for 72 hrs by Celltiter-Glo luminescent assay", "type": "functional, cell-based", "conditions": "A-375, 72 h", "outline": "(§1)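 Cells seeded in growth medium and held overnight at 37 °C; medium-only wells served as background. DMSO stocks were diluted in medium to 3× final and added; cells incubated 72 h at 37 °C, 5% CO2. Viability read by CellTiter-Glo luminescence after 60 min at room temperature. IC50 from curve fit, mean of duplicate.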"}, "SW-620": {"tested_on": "SW-620", "assay": "Antiproliferative activity against human SW-620 cells assessed as inhibition of cell growth incubated for 72 hrs by Celltiter-Glo luminescent assay", "type": "functional, cell-based", "conditions": "SW-620, 72 h", "outline": "as §1"}, "[1]": {"assay": "Metabolic stability in rat liver microsomes assessed as half life at 1 uM incubated up to 60 mins in presence of NADPH by LC-MS/MS analysis", "type": "ADME, Microsome", "outline": "(§2)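 Liver microsomes (0.5 mg/mL) incubated at 37 °C with compound at 1.0 μM final, 3 mM MgCl2 and 1 mM NADPH in 100 mM PBS pH 7.4. Samples taken at 0, 5, 15, 30, 60 min; remaining parent measured by LC-MS/MS. k = −slope, T1/2 = 0.693/k, CLint = k/microsomal protein concentration. Midazolam served as control.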"}, "[2]": {"target": "Cyclin-dependent kinase 4/cyclin D1 (Homo sapiens, UniProt P11802)", "sequence (P11802 whole entry)": "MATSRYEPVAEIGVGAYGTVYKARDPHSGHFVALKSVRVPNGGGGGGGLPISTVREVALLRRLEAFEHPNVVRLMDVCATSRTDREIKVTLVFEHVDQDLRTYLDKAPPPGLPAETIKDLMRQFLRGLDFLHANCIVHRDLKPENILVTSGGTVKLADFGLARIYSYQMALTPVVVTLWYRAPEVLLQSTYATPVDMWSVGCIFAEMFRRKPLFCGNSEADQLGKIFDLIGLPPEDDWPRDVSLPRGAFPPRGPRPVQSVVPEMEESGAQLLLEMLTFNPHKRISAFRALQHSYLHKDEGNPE", "sequence (P24385 whole entry, further chain)": "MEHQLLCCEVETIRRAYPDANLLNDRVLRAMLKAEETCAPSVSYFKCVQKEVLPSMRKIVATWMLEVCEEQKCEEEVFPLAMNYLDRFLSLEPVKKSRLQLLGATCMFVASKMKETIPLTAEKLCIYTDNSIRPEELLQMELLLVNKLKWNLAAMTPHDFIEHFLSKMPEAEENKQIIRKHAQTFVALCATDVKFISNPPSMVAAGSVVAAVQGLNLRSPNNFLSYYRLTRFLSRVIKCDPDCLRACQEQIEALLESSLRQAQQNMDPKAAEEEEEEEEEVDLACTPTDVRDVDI", "assay": "Inhibition of CDK4/Cyclin D1 (unknown origin) preincubated for 20 mins followed by ATP addition and measured after 120 mins in presence of [33P-gamma] ATP by hotspot kinase assay", "type": "protein-complex assay", "outline": "(§3)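 Radiometric filter-binding assay: kinase and substrate in 20 mM Hepes pH 7.5, 10 mM MgCl2, 1 mM EGTA, 0.02% Brij35, 0.02 mg/mL BSA, 0.1 mM Na3VO4, 2 mM DTT, 1% DMSO. Compound (top 1/10/27 μM, 3-fold serial dilutions) preincubated 20 min at 25 °C. ATP plus [γ-33P]ATP added to 10 μM final, reacted 120 min at 25 °C. IC50 from curve fit, duplicate mean.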"}, "[3]": {"assay": "AUC (0 to t) in ICR mouse at 2 mg/kg, iv measured up to 24 hrs by LC-MS/MS analysis", "type": "ADME, organism-based", "parameters": "route intravenous, dose 2 mg/kg, time <=24", "conditions": "in vivo"}, "NCI-N87": {"tested_on": "NCI-N87", "assay": "Antiproliferative activity against human NCI-N87 cells assessed as inhibition of cell growth incubated for 72 hrs by Celltiter-Glo luminescent assay", "type": "functional, cell-based", "conditions": "NCI-N87, 72 h", "outline": "as §1"}, "MV4-11 [4]": {"tested_on": "MV4-11", "assay": "Antitumor activity against human MV4-11 cells xenografted in Balb/c nude mouse assessed as reduction in tumor volume at 40 mg/kg, iv administered once daily for 21 days (reference value: 1.00 g)", "type": "functional", "conditions": "time 21 day"}, "MV4-11 [5]": {"tested_on": "MV4-11", "assay": "Antitumor activity against human MV4-11 cells xenografted in iv dosed BALB/c nude mouse assessed as tumor growth inhibition administered once daily for 21 days and measured twice per week by vernier caliper method", "type": "functional, organism-based", "conditions": "dose 10-40 mg/kg, time 21.0 day"}, "MDA-MB-231": {"tested_on": "MDA-MB-231", "assay": "Antiproliferative activity against human MDA-MB-231 cells assessed as inhibition of cell growth incubated for 72 hrs by Celltiter-Glo luminescent assay", "type": "functional, cell-based", "conditions": "MDA-MB-231, 72 h", "outline": "as §1"}, "[6]": {"assay": "Volume of distribution at steady state in ICR mouse at 2 mg/kg, iv measured up to 24 hrs by LC-MS/MS analysis", "type": "ADME, organism-based", "conditions": "in vivo, read-out: Vdss", "outline": "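Male ICR mice (25.1–28.8 g, n=9), fasted 12 h, given a single i.v. dose of 2.0 mg/kg at 0.4 mg/mL in DMSO/PEG200/saline (1:1:3). Blood sampled at 0, 0.083, 0.25, 0.5, 1, 2, 4, 8, 24 h. Plasma ACN-precipitated and quantified by LC-MS/MS. Parameters derived from composite mean plasma concentration-time data.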"}, "BXPC-3": {"tested_on": "BXPC-3", "assay": "Antiproliferative activity against human BxPC3 cells assessed as inhibition of cell growth incubated for 72 hrs by Celltiter-Glo luminescent assay", "type": "functional, cell-based", "conditions": "BXPC-3, 72 h", "outline": "as §1"}, "[7]": {"assay": "Metabolic stability in dog liver microsomes assessed as intrinsic clearance at 1 uM incubated up to 60 mins in presence of NADPH by LC-MS/MS analysis", "type": "ADME, Canis lupus familiaris, Microsome", "conditions": "read-out: CLH", "outline": "as §2"}, "[8]": {"target": "Voltage-gated inwardly rectifying potassium channel KCNH2 (Homo sapiens, UniProt Q12809)", "sequence (Q12809 whole entry)": "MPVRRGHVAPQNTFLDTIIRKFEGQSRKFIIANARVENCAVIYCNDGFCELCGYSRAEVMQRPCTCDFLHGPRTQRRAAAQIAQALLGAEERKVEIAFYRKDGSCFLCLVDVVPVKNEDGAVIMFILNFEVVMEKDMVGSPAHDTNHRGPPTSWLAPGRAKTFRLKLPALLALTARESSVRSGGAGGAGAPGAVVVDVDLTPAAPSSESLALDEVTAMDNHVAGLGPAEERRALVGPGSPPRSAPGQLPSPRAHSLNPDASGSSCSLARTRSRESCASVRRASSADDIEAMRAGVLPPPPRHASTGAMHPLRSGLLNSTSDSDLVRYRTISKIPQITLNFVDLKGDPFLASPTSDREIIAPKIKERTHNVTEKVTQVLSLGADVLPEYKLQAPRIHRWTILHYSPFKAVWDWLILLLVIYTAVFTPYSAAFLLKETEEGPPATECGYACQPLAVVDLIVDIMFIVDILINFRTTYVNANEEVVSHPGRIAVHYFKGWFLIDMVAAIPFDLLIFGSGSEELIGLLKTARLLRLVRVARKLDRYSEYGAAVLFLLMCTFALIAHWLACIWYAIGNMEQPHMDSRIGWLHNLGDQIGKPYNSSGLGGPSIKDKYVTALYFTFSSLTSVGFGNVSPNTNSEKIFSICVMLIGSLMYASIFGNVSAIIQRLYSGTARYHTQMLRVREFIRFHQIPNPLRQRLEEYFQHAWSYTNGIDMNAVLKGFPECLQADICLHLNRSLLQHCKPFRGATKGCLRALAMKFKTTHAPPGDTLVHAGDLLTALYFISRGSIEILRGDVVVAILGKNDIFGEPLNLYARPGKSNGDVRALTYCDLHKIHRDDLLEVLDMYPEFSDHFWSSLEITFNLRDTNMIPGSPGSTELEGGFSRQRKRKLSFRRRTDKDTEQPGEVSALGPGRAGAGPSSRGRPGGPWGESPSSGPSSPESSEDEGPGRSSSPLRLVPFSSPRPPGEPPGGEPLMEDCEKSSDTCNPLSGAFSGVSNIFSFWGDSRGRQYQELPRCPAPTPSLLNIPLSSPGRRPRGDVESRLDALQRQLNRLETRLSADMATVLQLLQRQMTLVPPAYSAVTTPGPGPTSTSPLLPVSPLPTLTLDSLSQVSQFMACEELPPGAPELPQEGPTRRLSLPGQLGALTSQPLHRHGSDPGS", "assay": "Inhibition of fluorescently labeled tracer binding to human ERG by competitive binding assay", "outline": "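Fluorescent tracer competition assay against a membrane preparation containing hERG.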"}, "[9]": {"assay": "Tmax in ICR mouse at 30 mg/kg, po measured up to 24 hrs by LC-MS/MS analysis", "type": "ADME, organism-based", "conditions": "in vivo", "outline": "(§4)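 Male ICR mice (25.1–28.8 g, n=9), fasted overnight (12 h), single oral gavage 30 mg/kg as 3 mg/mL in 0.5% CMC-Na with 0.2% Tween 80. Venous blood drawn into EDTA-K2 at 0, 0.25, 0.5, 1, 2, 4, 8, 24 h. Plasma protein-precipitated with ACN and run on LC-MS/MS (C18, formic acid/ACN). Noncompartmental parameters taken from composite mean concentration-time data.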"}, "HepG2": {"tested_on": "HepG2", "assay": "Antiproliferative activity against human HepG2 cells assessed as inhibition of cell growth incubated for 72 hrs by Celltiter-Glo luminescent assay", "type": "functional, cell-based", "conditions": "HepG2, 72 h", "outline": "as §1"}, "[10]": {"assay": "AUC (0 to infinity) in ICR mouse at 2 mg/kg, iv measured up to 24 hrs by LC-MS/MS analysis", "type": "ADME, organism-based", "parameters": "route intravenous, dose 2 mg/kg, time <=24", "conditions": "in vivo"}, "[11]": {"assay": "Cmax in ICR mouse at 30 mg/kg, po measured up to 24 hrs by LC-MS/MS analysis", "type": "ADME, organism-based", "parameters": "route oral, dose 30 mg/kg, time <=24", "conditions": "in vivo", "outline": "as §4"}, "CDK6/cyclin D3": {"target": "CDK6/cyclin D3 (Homo sapiens, UniProt Q00534)", "sequence (P30281 whole entry)": "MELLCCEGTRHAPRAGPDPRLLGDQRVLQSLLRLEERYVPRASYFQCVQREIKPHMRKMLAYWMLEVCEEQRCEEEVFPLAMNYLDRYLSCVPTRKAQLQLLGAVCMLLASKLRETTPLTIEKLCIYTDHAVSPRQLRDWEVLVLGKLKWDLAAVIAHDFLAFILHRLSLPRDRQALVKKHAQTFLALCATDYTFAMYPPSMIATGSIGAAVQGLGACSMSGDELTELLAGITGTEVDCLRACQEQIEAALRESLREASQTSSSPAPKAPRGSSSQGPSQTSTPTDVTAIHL", "sequence (Q00534 whole entry)": "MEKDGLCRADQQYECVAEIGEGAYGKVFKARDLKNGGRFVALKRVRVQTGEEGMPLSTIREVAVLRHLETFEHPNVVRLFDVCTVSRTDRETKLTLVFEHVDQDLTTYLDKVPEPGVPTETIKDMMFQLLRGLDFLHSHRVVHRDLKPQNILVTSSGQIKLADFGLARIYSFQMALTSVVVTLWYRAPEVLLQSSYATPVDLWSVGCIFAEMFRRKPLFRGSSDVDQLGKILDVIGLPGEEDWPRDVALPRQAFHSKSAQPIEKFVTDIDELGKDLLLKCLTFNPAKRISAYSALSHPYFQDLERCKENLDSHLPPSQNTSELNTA", "assay": "Inhibition of CDK6/Cyclin D3 (unknown origin) preincubated for 20 mins followed by ATP addition and measured after 120 mins in presence of [33P-gamma] ATP by hotspot kinase assay", "type": "protein-complex assay", "outline": "as §3"}, "[12]": {"assay": "Toxicity in BALB/c nude mouse xenografted with human MV4-11 cells assessed as body weight loss at 40 mg/kg, iv administered once daily for 21 days and measured 2 or 3 times per week", "type": "organism-based", "conditions": "in vivo, 504 h, time 21 day", "outline": "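Female BALB/c nude mice, six weeks old, with subcutaneous right-flank MV4-11 xenografts (5 million cells in PBS mixed 1:1 with Matrigel). Daily intravenous dosing started at tumour size 150–200 mm³, 6 mice per group, for 21 consecutive days. Vehicle was dimethylacetamide 20%/polyoxyethylated castor oil 40%/anhydrous ethanol 40%. Body weight was recorded two or three times weekly, and mortality was monitored throughout treatment.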"}, "PANC-1": {"tested_on": "PANC-1", "assay": "Antiproliferative activity against human PANC-1 cells assessed as inhibition of cell growth incubated for 72 hrs by Celltiter-Glo luminescent assay", "type": "functional, cell-based", "conditions": "PANC-1, 72 h", "outline": "as §1"}, "[13]": {"assay": "Oral bioavailability in ICR mouse at 30 mg/kg measured up to 24 hrs by LC-MS/MS analysis", "type": "ADME, organism-based", "conditions": "in vivo", "outline": "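ICR mice (9 per route) received 30 mg/kg p.o. or 2.0 mg/kg i.v. Plasma was sampled to 24 h and analysed by LC-MS/MS. F (%) = AUC0-∞(oral)/AUC0-∞(iv) × dose(iv)/dose(oral) × 100.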"}, "CDK8/Cyclin C": {"target": "CDK8/Cyclin C (Homo sapiens, UniProt P49336)", "sequence (P49336 whole entry)": "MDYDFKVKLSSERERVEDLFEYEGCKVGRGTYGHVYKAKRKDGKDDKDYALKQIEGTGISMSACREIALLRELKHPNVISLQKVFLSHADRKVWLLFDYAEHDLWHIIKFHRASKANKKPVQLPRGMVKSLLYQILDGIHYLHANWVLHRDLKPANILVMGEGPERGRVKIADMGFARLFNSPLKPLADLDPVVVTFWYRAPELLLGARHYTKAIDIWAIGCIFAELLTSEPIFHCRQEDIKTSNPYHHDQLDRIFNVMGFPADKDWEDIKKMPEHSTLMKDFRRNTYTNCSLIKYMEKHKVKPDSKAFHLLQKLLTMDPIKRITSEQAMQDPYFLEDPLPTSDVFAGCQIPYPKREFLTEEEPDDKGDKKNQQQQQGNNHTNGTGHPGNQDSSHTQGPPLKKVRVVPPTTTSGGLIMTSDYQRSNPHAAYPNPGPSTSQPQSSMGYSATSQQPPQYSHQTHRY", "sequence (P24863 whole entry, further chain)": "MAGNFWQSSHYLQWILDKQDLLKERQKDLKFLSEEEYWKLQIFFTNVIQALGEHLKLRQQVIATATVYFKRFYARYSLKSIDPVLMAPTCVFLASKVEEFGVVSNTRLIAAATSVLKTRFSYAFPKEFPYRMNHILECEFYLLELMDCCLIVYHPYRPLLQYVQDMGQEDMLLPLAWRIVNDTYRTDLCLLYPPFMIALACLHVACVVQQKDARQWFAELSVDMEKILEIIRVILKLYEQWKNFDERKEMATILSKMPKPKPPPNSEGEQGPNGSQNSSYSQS", "assay": "Inhibition of CDK8/Cyclin C (unknown origin) preincubated for 20 mins followed by ATP addition and measured after 120 mins in presence of [33P-gamma] ATP by hotspot kinase assay", "type": "protein-complex assay", "outline": "as §3"}}, "data": [{"smiles": "COc1cc(F)ccc1-c1nc(Nc2ccc3c(N4CCOCC4)c(C(C)=O)c(=O)oc3c2)ncc1F", "values": [{"measurement": "IC50", "setting": "A-375", "value": 90, "unit": "nM"}, {"measurement": "IC50", "setting": "SW-620", "value": 430, "unit": "nM"}, {"measurement": "half-life at 1 µM", "setting": "[1]", "value": 2.01, "unit": "min"}, {"measurement": "IC50", "setting": "[2]", "value": 471, "unit": "nM"}, {"measurement": "AUC(0-t) at 24 h", "setting": "[3]", "value": 560, "unit": "ng·h/mL"}, {"measurement": "IC50", "setting": "NCI-N87", "value": 600, "unit": "nM"}, {"measurement": "Activity", "setting": "MV4-11 [4]", "value": 0.18, "unit": "g"}, {"measurement": "Activity", "setting": "MV4-11 [5]", "value": "Dose-dependent effect"}, {"measurement": "IC50", "setting": "MDA-MB-231", "value": 230, "unit": "nM"}, {"measurement": "Vd", "setting": "[6]", "value": 0.67, "unit": "L/kg"}, {"measurement": "IC50", "setting": "BXPC-3", "value": 80, "unit": "nM"}, {"measurement": "microsomal CLint at 1 µM", "setting": "[7]", "value": 98.7, "unit": "µL/min/mg"}, {"measurement": "IC50", "setting": "[8]", "value": 10100, "unit": "nM"}, {"measurement": "Tmax", "setting": "[9]", "value": 15, "unit": "min"}, {"measurement": "IC50", "setting": "HepG2", "value": 100, "unit": "nM"}, {"measurement": "AUC(0-inf)", "setting": "[10]", "value": 561, "unit": "ng·h/mL"}, {"measurement": "Cmax", "setting": "[11]", "value": 665, "unit": "ng/mL"}, {"measurement": "IC50", "setting": "CDK6/cyclin D3", "value": 336, "unit": "nM"}, {"measurement": "Activity", "setting": "[12]", "value": "Non-Toxic"}, {"measurement": "IC50", "setting": "PANC-1", "value": 300, "unit": "nM"}, {"measurement": "bioavailability", "setting": "[13]", "value": 14.3, "unit": "%"}, {"measurement": "IC50", "setting": "CDK8/Cyclin C", "value": 6500, "unit": "nM"}]}]}
